Holding throughout (format): functional
In assay [1] the test system is Aspergillus fumigatus. Briefly: Antifungal activity against aspergillus fumigatus. In short, it runs like this:
(§1)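 A. fumigatus grown on SAB agar 3–4 d at 35 °C; conidia used as inoculum at final 1 × 10^3 cfu/mL. Broth microdilution in SAB broth, 2-fold serial dilutions of compound dissolved in ethanol or DMSO. Incubated 48 h at 35 °C. MIC read by eye as the lowest concentration with no visible growth. Amphotericin B reference.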

The subject of assay [2] is Aspergillus fumigatus. Briefly: Antifungal activity against aspergillus fumigatus WM-1. In short, it runs like this:
as §1

For assay [3], the system named is Candida albicans. Briefly: Antifungal activity against candida albicans. The procedure, abridged:
(§2)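 Candida grown 24 h at 35 °C on YM agar, then 6 h at 35 °C with rotation in GYB broth (2% glucose, 1% yeast extract). Final inoculum 2 × 10^3 cfu/mL. 96-well SAB broth microdilution, 2-fold series from ethanol or DMSO solutions. 24 h at 35 °C; MIC = lowest concentration without visible growth. Amphotericin B reference.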

For assay [4], the system named is Candida albicans. The experiment in a line: Antifungal activity against candida albicans A-26. The procedure, abridged:
as §2

Assay [5] relates to Candida albicans. The experiment in a line: Antifungal activity against candida albicans B-311. The procedure, abridged:
as §2

Another assay relates to Pichia kudriavzevii. Briefly: Antifungal activity against candida krusei GK7831. In short, it runs like this:
as §2

In a further assay the test system is Candida parapsilosis. The experiment in a line: Antifungal activity against candida parapsilosis CP18. The note with it: Lodderomyces parapsilosis. The procedure, abridged:
as §2

The test system of assay [6] is Cryptococcus neoformans. The experiment in a line: Antifungal activity against cryptococcus neoformans. The procedure, abridged:
(§3)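 C. neoformans grown on YM agar 48 h at 35 °C, then 6 h in GYB broth at 35 °C with rotation. Final inoculum 2 × 10^4 cfu/mL. SAB broth microdilution with 2-fold serial dilutions (compound in ethanol or DMSO). Incubated 48 h at 35 °C; MIC read visually as the lowest concentration with no growth. Amphotericin B reference.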

The test system of assay [7] is Cryptococcus neoformans. Briefly: Antifungal activity against cryptococcus neoformans MI-106. In short, it runs like this: as §3
Another assay relates to Candida tropicalis. The experiment in a line: Antifungal activity against candida tropicalis 1525. In short, it runs like this:
as §2

The subject of a further assay is Trichophyton rubrum. The experiment in a line: Antifungal activity against Trichophyton rubrum ATCC 18762. The procedure, abridged:
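T. rubrum grown on SAB agar 5–7 d at 25 °C; conidia as inoculum, final 1 × 10^4 cfu/mL. Compounds in ethanol or DMSO, 2-fold serial dilutions in SAB broth in 96-well plates. Incubated 7 d at 25 °C. MIC taken as the lowest concentration with no visible growth versus the growth-control wells. Amphotericin B was the reference.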

As a reminder, the MIC is the least concentration at which growth counts as inhibited. Lower therefore signals greater potency.

SMILES strings stand for the structures. ≈ marks a conversion by molar mass, not a printed value.

As for `OCC1=CC=C(/C=N/O)SS1`, the MIC stood at 1.6 µg/mL (≈ 8.45 µM) with Aspergillus fumigatus [1]; 1.6 µg/mL (≈ 8.45 µM) against Aspergillus fumigatus [2]; 1.6 µg/mL (≈ 8.45 µM) with Candida albicans [3]; 1.6 µg/mL (≈ 8.45 µM) in the assay on Candida albicans [4]; 1.6 µg/mL (≈ 8.45 µM) against Candida albicans [5]; 6.3 µg/mL (≈ 33.3 µM) with Pichia kudriavzevii. Moreover, the MIC against Candida parapsilosis was 3.1 µg/mL (≈ 16.4 µM); against Cryptococcus neoformans [6], 1.6 µg/mL (≈ 8.45 µM); in the assay with Cryptococcus neoformans [7] it was 1.6 µg/mL (≈ 8.45 µM); against Candida tropicalis, 6.3 µg/mL (≈ 33.3 µM); in the assay on Trichophyton rubrum it was 0.8 µg/mL (≈ 4.23 µM).

The record behind these values is ChEMBL document CHEMBL1128433, “Novel 1,2-dithiins: synthesis, molecular modeling studies, and antifungal activity” (1995).
